# Assay results gathered from unrelated publications.
# pIC50: −log10 of the molar value.
# Observed: cell growth or viability
Structure (SMILES),cell line,technique,time,measurement,value
COc1ccc2c(c1)[nH]c1c(C)nccc12,PC-12,MTT,48 h,pIC50,4.75
N.N.[Cl][Pt][Cl],SW480,MTT,48 h,pIC50,4.87
Cc1cc(N(CCO)CCO)ccc1C=O,A498,,,IC50,> 10 µg/mL
CC1=C(O)C(=O)C=C2C1=CC=C1[C@@]2(C)CC[C@@]2(C)[C@@H]3C[C@](C)(C(=O)O)CC[C@]3(C)CC[C@]12C,MGC-803,MTT,48 h,pIC50,6.46
Cc1cccc(-n2ncc(Cl)c(Cl)c2=O)c1,NCI-H2030,resazurin,96 h,pIC50,6.57
N.N.[Cl][Pt][Cl],MGC-803,MTT,24 h,pIC50,4.53
C[C@H]1CN(c2ccncc2NC(=O)c2ccc(F)c(-c3c(F)cccc3F)n2)C[C@@H](N)[C@@H]1O,MM1.S,thymidine uptake,72 h,GI50,22 nM
CC1=C(O)C(=O)C=C2C1=CC=C1[C@@]2(C)CC[C@@]2(C)[C@@H]3C[C@](C)(C(=O)OCCCn4cc(C=O)c5ccccc54)CC[C@]3(C)CC[C@]12C,MGC-803,MTT,48 h,pIC50,6.47
Cc1cc(N(CCOS(C)(=O)=O)CCOS(C)(=O)=O)ccc1C=O,A498,,,IC50,0.0463 µg/mL
